Data reported in ChEMBL document CHEMBL3872215, “Optimization and biological evaluation of aminopyrimidine-based IκB kinase β inhibitors with potent anti-inflammatory effects” (Eur J Med Chem, 2016).
pIC50: −log10 of the molar value. Activity calls are given as the source filed them. The rule behind the calls is not given here.

Key:
[1] = target: T1, Inhibitor of nuclear factor kappa-B kinase subunit beta (Homo sapiens, UniProt O14920); experiment: Inhibition of IKKbeta (unknown origin)
T1 sequence (O14920 whole entry): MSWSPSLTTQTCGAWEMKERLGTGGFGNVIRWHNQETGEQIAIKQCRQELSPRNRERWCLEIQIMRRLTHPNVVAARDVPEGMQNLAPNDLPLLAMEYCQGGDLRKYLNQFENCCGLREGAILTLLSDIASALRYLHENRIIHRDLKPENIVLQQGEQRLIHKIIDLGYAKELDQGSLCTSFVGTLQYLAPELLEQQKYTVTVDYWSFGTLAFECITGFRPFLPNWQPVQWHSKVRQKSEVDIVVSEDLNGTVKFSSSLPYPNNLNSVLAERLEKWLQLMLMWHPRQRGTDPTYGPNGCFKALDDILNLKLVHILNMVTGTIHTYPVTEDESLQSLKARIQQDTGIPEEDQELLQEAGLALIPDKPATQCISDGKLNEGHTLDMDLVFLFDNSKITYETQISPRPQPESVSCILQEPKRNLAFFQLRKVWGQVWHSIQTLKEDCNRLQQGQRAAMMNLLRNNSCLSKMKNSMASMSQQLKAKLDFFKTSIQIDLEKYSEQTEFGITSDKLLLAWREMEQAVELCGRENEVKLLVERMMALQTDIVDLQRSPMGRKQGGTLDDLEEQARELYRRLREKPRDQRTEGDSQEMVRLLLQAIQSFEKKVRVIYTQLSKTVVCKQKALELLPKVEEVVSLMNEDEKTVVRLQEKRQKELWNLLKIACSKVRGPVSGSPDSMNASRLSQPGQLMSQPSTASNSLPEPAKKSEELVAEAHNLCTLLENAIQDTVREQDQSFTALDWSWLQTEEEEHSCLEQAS

RAW264.7 [2] = experiment: Antiinflammatory activity against mouse RAW264.7 cells assessed as inhibition of LPS induced nitrite accumulation at 1 to 5 uM preincubated for 6 hrs followed by LPS challenge measured after 18 hrs by Griess reagent based assay; type: functional, cell-based
In short: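 Cells seeded at 1 × 10^5 cells/ml and grown 24 h, then pretreated 6 h with compound at 1, 2 or 5 µM. LPS 100 ng/ml added for a further 18 h. NO production read as nitrite in the culture medium and compared with the negative control.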

[3] = Lipophilicity, logD of the compound at pH 7.4; type: physicochemical; settings: buffer
RAW264.7 [4] = experiment: Antiinflammatory activity against mouse RAW264.7 cells assessed as inhibition of LPS induced nitric oxide synthase synthesis preincubated for 6 hrs followed by LPS challenge by western blot method; type: functional, cell-based
RAW264.7 [5] = experiment: Antiinflammatory activity against mouse RAW264.7 cells assessed as inhibition of LPS induced SiCAM-1 production at 5 uM preincubated for 6 hrs followed by LPS challenge measured after 18 hrs; type: functional, cell-based
In short: (§1)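 Cells cultured in DMEM with 10% FBS and 1% penicillin/streptomycin, pretreated 6 h with compound at 5 µM, then LPS 100 ng/ml for 18 h. Lysates mixed with antibody cocktail and incubated overnight on a blocked mouse cytokine array membrane, then streptavidin-HRP with chemiluminescent detection. Relative protein expression taken from densitometry of scanned images.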

[6] = target: T2, Inhibitor of nuclear factor kappa-B kinase subunit beta (Mus musculus) (UniProt O88351); experiment: Inhibition of LPS-induced IKKbeta phosphorylation in mouse RAW264.7 cells preincubated for 6 hrs followed by LPS challenge measured after 30 mins by Western blot method
T2 sequence (whole entry): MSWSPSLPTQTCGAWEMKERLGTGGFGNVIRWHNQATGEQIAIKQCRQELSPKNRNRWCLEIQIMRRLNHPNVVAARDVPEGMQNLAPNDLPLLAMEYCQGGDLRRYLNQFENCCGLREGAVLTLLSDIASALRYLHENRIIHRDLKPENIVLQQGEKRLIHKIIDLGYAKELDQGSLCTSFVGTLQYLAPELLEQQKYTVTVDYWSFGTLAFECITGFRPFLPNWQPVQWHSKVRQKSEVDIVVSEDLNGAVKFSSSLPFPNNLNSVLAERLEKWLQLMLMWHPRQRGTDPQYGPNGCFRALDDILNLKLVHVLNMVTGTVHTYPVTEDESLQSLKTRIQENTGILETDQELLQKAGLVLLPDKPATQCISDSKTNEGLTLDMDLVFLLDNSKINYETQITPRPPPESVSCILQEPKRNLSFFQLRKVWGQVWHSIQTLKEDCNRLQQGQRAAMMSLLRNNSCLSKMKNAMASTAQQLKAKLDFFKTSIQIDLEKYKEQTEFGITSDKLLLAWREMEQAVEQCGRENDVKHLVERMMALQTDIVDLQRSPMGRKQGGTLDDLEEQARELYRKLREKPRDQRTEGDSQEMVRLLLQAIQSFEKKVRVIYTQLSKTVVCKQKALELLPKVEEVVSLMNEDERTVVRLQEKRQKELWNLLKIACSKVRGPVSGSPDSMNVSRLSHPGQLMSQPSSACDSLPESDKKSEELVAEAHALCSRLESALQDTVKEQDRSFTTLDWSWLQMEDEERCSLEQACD

RAW264.7 [7] = experiment: Antiinflammatory activity against mouse RAW264.7 cells assessed as inhibition of LPS induced TIMP-1 production at 5 uM preincubated for 6 hrs followed by LPS challenge measured after 18 hrs; type: functional, cell-based; in short: as §1
[8] = target: T2, Inhibitor of nuclear factor kappa-B kinase subunit beta (Mus musculus); experiment: Inhibition of LPS-induced IKKbeta-mediated IkappaB-alpha phosphorylation in mouse RAW264.7 cells preincubated for 6 hrs followed by LPS challenge measured after 30 mins by Western blot method
RAW264.7 [9] = experiment: Antiinflammatory activity against mouse RAW264.7 cells assessed as inhibition of LPS induced IL-6 production preincubated for 6 hrs followed by LPS challenge measured after 18 hrs by ELISA method; type: functional, cell-based
In short: (§2)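 Cells plated at 4 × 10^5 per well and left to attach overnight, then pretreated 6 h with compound (1, 2 and 5 µM) before LPS 100 ng/ml for 18 h. IL-6 and TNF-α measured in cell-free supernatants with a mouse ELISA kit, following the kit instructions.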

[10] = target: T2, Inhibitor of nuclear factor kappa-B kinase subunit beta (Mus musculus); experiment: Inhibition of LPS-induced IKKbeta-mediated NF-kappa-B p65 phosphorylation in mouse RAW264.7 cells preincubated for 6 hrs followed by LPS challenge measured after 30 mins by ELISA method; type: cell-based
In short: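 Cells exposed 6 h to compound at 1, 2 and 5 µM, then LPS 100 ng/ml for 30 min. Cytoplasmic phospho-NF-κB p65 measured with an ELISA kit, following the kit instructions.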

RAW264.7 [11] = experiment: Antiinflammatory activity against mouse RAW264.7 cells assessed as inhibition of LPS induced TNF-alpha production preincubated for 6 hrs followed by LPS challenge measured after 18 hrs by ELISA method; type: functional, cell-based; in short: as §2
[12] = target: T2, Inhibitor of nuclear factor kappa-B kinase subunit beta (Mus musculus); experiment: Inhibition of LPS induced IKKbeta-mediated NF-kappa-B p65 nuclear translocation in mouse RAW264.7 cells at 5 uM preincubated for 6 hrs followed by LPS challenge measured after 30 mins by DAPI staining based confocal laser scanning microscopic method; type: cell-based
In short: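 Pretreatment 6 h with 5 µM compound, then LPS 100 ng/ml for 30 min. Cells fixed in acetone:methanol 1:1 for 10 min, blocked 1 h at room temperature, and incubated overnight at 4 °C with p-NF-κB antibody (1:50). RITC secondary (1:100) applied 1 h, nuclei stained with DAPI, and slides imaged by confocal laser scanning microscopy.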

RAW264.7 [13] = experiment: Antiinflammatory activity against mouse RAW264.7 cells assessed as inhibition of LPS induced I-TAC production at 5 uM preincubated for 6 hrs followed by LPS challenge measured after 18 hrs; type: functional, cell-based; in short: as §1
RAW264.7 [14] = experiment: Antiinflammatory activity against mouse RAW264.7 cells assessed as inhibition of LPS induced IL-1alpha production at 5 uM preincubated for 6 hrs followed by LPS challenge measured after 18 hrs; type: functional, cell-based; in short: as §1

pIC50 [1]	Compound	other results
6.72	N#Cc1cccc(-c2ccnc(Nc3ccc(S(=O)(=O)NCCO)cc3)n2)c1	inhibition (RAW264.7 [2]): Active; logD [3]: 1.49
5.38	CC(=O)Nc1ccc(Nc2nccc(-c3ccc(Oc4ccccc4N)cc3)n2)cc1	
5.82	NS(=O)(=O)c1ccc(Nc2nccc(-c3ccc(Oc4ccccc4)cc3)n2)cc1	
4.47	Nc1ccccc1Oc1ccc(-c2ccnc(Nc3ccc(Cl)cc3)n2)cc1	
5.96	CNS(=O)(=O)c1ccc(Nc2nccc(-c3ccc(Oc4ccccc4[N+](=O)[O-])cc3)n2)cc1	
5.09	CC(=O)c1ccc(Nc2nccc(-c3ccc(Oc4ccccc4N)cc3)n2)cc1	
7.28	Nc1ccc(-c2ccnc(Nc3ccc(S(=O)(=O)NCCO)cc3)n2)cc1	inhibition (RAW264.7 [2]): Active; logD [3]: 0.58
7.10	CN(C)CCOc1ccc(-c2ccnc(Nc3ccc(S(N)(=O)=O)cc3)n2)cc1	inhibition (RAW264.7 [2]): Active
7.39	Nc1ccc(-c2ccnc(Nc3ccc(S(N)(=O)=O)cc3)n2)cc1	inhibition (RAW264.7 [4]): Dose-dependent effect; inhibition (RAW264.7 [5]): Active; inhibition (RAW264.7 [2]): Active; inhibition [6]: Dose-dependent effect; inhibition (RAW264.7 [7]): Active; inhibition [8]: Dose-dependent effect; inhibition (RAW264.7 [9]): Dose-dependent effect; inhibition [10]: Dose-dependent effect; inhibition (RAW264.7 [11]): Dose-dependent effect; inhibition [12]: Active; inhibition (RAW264.7 [13]): Active; inhibition (RAW264.7 [14]): Active
6.86	CC(C)(C)OC(=O)NCCOc1ccc(-c2ccnc(Nc3ccc(S(N)(=O)=O)cc3)n2)cc1	
5.80	Nc1ccccc1Oc1ccc(-c2ccnc(Nc3cccc(S(N)(=O)=O)c3)n2)cc1	
5.34	Nc1ccccc1Oc1ccc(-c2ccnc(Nc3ccc4ncsc4c3)n2)cc1	
< 4.70	COC(=O)Nc1ccc(Nc2nccc(-c3ccc(Oc4ccccc4[N+](=O)[O-])cc3)n2)cc1	
7.72	NS(=O)(=O)c1ccc(Nc2nccc(-c3ccc(Cl)cc3)n2)cc1	
5.21	N#Cc1ccc(Nc2nccc(-c3ccc(Oc4ccccc4N)cc3)n2)cc1	
5.57	CS(=O)(=O)c1ccc(Nc2nccc(-c3ccc(Oc4ccccc4N)cc3)n2)cc1	
7.19	NCCOc1ccc(-c2ccnc(Nc3ccc(S(N)(=O)=O)cc3)n2)cc1	inhibition (RAW264.7 [2]): Active; logD [3]: 1.39
7.47	NS(=O)(=O)c1ccc(Nc2nccc(-c3ccc(Oc4ccccc4[N+](=O)[O-])cc3)n2)cc1	
7.24	N#Cc1ccc(-c2ccnc(Nc3ccc(S(N)(=O)=O)cc3)n2)cc1	logD [3]: 3.81
4.93	Nc1ccccc1Oc1ccc(-c2ccnc(Nc3ccccc3)n2)cc1	
4.92	COc1ccc(Nc2nccc(-c3ccc(Oc4ccccc4N)cc3)n2)cc1	
< 4.30	Cc1ccc(Nc2nccc(-c3ccc(Oc4ccccc4N)cc3)n2)cc1	
4.85	NC(=O)c1ccc(Nc2nccc(-c3ccc(Oc4ccccc4N)cc3)n2)cc1	
6.49	CS(=O)(=O)Nc1ccc(Nc2nccc(-c3ccc(Oc4ccccc4[N+](=O)[O-])cc3)n2)cc1	
6.95	N#Cc1ccc(-c2ccnc(Nc3ccc(S(=O)(=O)NCCO)cc3)n2)cc1	
< 4.70	CCOC(=O)Nc1ccc(Nc2nccc(-c3ccc(Oc4ccccc4[N+](=O)[O-])cc3)n2)cc1	
5.96	Nc1ccccc1Oc1ccc(-c2ccnc(Nc3ccc(S(=O)(=O)Nc4nccs4)cc3)n2)cc1	
7.01	Nc1ccccc1Oc1ccc(-c2ccnc(Nc3ccc(S(N)(=O)=O)cc3)n2)cc1	logD [3]: 3.29
4.54	CN(C)c1ccc(Nc2nccc(-c3ccc(Oc4ccccc4N)cc3)n2)cc1	
